Assay results reported in ChEMBL document CHEMBL1145518, “Potent immune-modulating and anticancer effects of NKT cell stimulatory glycolipids” (2007).
Calls of active or inactive are those of the source. No cut-off for these calls is given here.

Experiments:
[1] = test system: Mus musculus; experiment: Induction of MCP1 secretion in BALB/c mouse serum at 2 ug, iv after 2 hrs relative to control; assay type: functional
In short: (§1)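 BALB/c mice received an i.v. injection of 100 μl of glycolipid diluted to 20 μg/ml in saline from DMSO stock, with 1% DMSO as vehicle. Serum cytokines/chemokines were measured at 2 and 18 h after injection.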

[2] = Induction of IL15 secretion in human CD161+ CD3+ NKT cells at 10 ug/ml after 18 hrs relative to basal level; assay type: functional
In short: (§2)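 Human Vα24i NKT cell lines were expanded for 10 days on irradiated (3,000 rad) autologous immature DCs with 10 units/ml IL-2. The cells (1 × 10^5) were cocultured with 5 × 10^4 irradiated immature CD14+ DCs plus glycolipid at 10 μg/ml. Supernatants were collected at 18 h and read on a 22-plex Luminex bead panel. Triplicates, mean ± SD.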

[3] = test system: Mus musculus; experiment: Increase in CD8/CD4 T cell ratio in BALB/c mouse at 2 ug, iv after 72 hrs by flow cytometry; assay type: functional, organism-based
[4] = test system: Mus musculus; experiment: Induction of MIPbeta secretion in BALB/c mouse serum at 2 ug, iv after 2 hrs relative to control; assay type: functional; in short: as §1
[5] = Induction of RANTES secretion in human CD161+ CD3+ NKT cells at 10 ug/ml after 18 hrs relative to basal level; assay type: functional; in short: as §2
[6] = test system: Mus musculus; experiment: Activation of NKT cells in BALB/c mouse at 2 ug, iv after 72 hrs by flow cytometry; assay type: functional, organism-based
In short: (§3)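 BALB/c mice (n = 4/group) were given 100 μl of glycolipid at 20 μg/ml in saline i.v., or 100 μl of 1% DMSO. Spleens were harvested after 72 h and splenocyte subsets counted by flow cytometry: mature DCs as CD11c+/CD80+/CD86+, activated NK as U5A2-13Ag+/CD3−/CD69+, activated NKT as U5A2-13Ag+/CD3+/CD69+. Assays were run in duplicate, mean ± SD.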

[7] = test system: Mus musculus; experiment: Induction of IL4 secretion in BALB/c mouse serum at 2 ug, iv after 2 hrs relative to control; assay type: functional; in short: as §1
[8] = Induction of MCP1 secretion in human CD161+ CD3+ NKT cells at 10 ug/ml after 18 hrs relative to basal level; assay type: functional; in short: as §2
[9] = test system: Mus musculus; experiment: Induction of IL10 secretion in BALB/c mouse serum at 2 ug, iv after 18 hrs relative to control; assay type: functional; in short: as §1
[10] = Induction of MIPalpha secretion in human CD161+ CD3+ NKT cells at 10 ug/ml after 18 hrs relative to basal level; assay type: functional; in short: as §2
[11] = test system: Mus musculus; experiment: Induction of IL12p70 secretion in BALB/c mouse serum at 2 ug, iv after 18 hrs relative to control; assay type: functional; in short: as §1
[12] = test system: Mus musculus; experiment: Induction of TNFalpha secretion in BALB/c mouse serum at 2 ug, iv after 18 hrs relative to control; assay type: functional; in short: as §1
[13] = test system: Mus musculus; experiment: Induction of KC secretion in BALB/c mouse serum at 2 ug, iv after 2 hrs relative to control; assay type: functional; in short: as §1
[14] = test system: NKT; experiment: Stimulation of cell expansion of human invariant CD161+/ Valpha24+/ CD56+/ CD3+ NKT cells by flow cytometry method; assay type: functional, cell-based
In short: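 CD56+ NK/NKT mixtures (2 × 10^6) were isolated from human leukopaks with anti-CD56 microbeads. They were cocultured with 4 × 10^5 autologous immature CD14+ DCs pulsed with glycolipid at 3 μg/ml, or with 0.3% DMSO, on day 2 for 18 h. Suspension cells were then transferred and kept in 100 units/ml IL-2 with fresh medium every 3 days. On day 9, CD161+/Vα24TCR+ cells were gated by flow cytometry and total Vα24i NKT cells counted. Triplicates, mean ± SD.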

[15] = Induction of GM-CSF secretion in human CD161+ CD3+ NKT cells at 10 ug/ml after 18 hrs relative to basal level; assay type: functional; in short: as §2
[16] = test system: Mus musculus; experiment: Activation of B cells in BALB/c mouse at 2 ug, iv after 72 hrs by flow cytometry; assay type: functional, organism-based
[17] = test system: 4T1; experiment: Antitumor activity in mouse 4T1 cells xenografted BALB/c mouse assessed as suppression of tumor growth at 2 ug, iv; assay type: functional, cell-based
In short: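 BALB/c mice (n = 6) were inoculated s.c. with 4T1 breast cancer cells. From day 3 they were treated i.v. with glycolipid or vehicle twice weekly for 4 weeks. Tumor volume was recorded every 3 days for 1 month, and survival was monitored up to 54 days.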

[18] = test system: Mus musculus; experiment: Induction of IL13 secretion in BALB/c mouse serum at 2 ug, iv after 2 hrs relative to control; assay type: functional; in short: as §1
[19] = test system: Mus musculus; experiment: Activation of natural killer cells in BALB/c mouse at 2 ug, iv after 72 hrs by flow cytometry; assay type: functional, organism-based; in short: as §3
[20] = test system: Mus musculus; experiment: Induction of IL2 secretion in BALB/c mouse serum at 2 ug, iv after 2 hrs relative to control; assay type: functional; in short: as §1
[21] = test system: Mus musculus; experiment: Induction of IL12p40 secretion in BALB/c mouse serum at 2 ug, iv after 18 hrs relative to control; assay type: functional; in short: as §1
[22] = test system: Mus musculus; experiment: Induction of IFN-gamma secretion in BALB/c mouse serum at 2 ug, iv after 18 hrs relative to control; assay type: functional; in short: as §1
[23] = Induction of IFN-gamma secretion in human CD161+ CD3+ NKT cells at 10 ug/ml after 18 hrs relative to basal level; assay type: functional; in short: as §2
[24] = Induction of IL10 secretion in human CD161+ CD3+ NKT cells at 10 ug/ml after 18 hrs relative to basal level; assay type: functional; in short: as §2
[25] = Induction of TNFalpha secretion in human CD161+ CD3+ NKT cells at 10 ug/ml after 18 hrs relative to basal level; assay type: functional; in short: as §2
[26] = Induction of IL13 secretion in human CD161+ CD3+ NKT cells at 10 ug/ml after 18 hrs relative to basal level; assay type: functional; in short: as §2
[27] = test system: Mus musculus; experiment: Induction of IL6 secretion in BALB/c mouse serum at 2 ug, iv after 2 hrs relative to control; assay type: functional; in short: as §1
[28] = Induction of IL4 secretion in human CD161+ CD3+ NKT cells at 10 ug/ml after 18 hrs relative to basal level; assay type: functional; in short: as §2
[29] = Induction of IL6 secretion in human CD161+ CD3+ NKT cells at 10 ug/ml after 18 hrs relative to basal level; assay type: functional; in short: as §2
[30] = Induction of IL12p70 secretion in human CD161+ CD3+ NKT cells at 10 ug/ml after 18 hrs relative to basal level; assay type: functional; in short: as §2
[31] = test system: TC1; experiment: Antitumor activity in TC1 cells xenografted C57BL/6 mouse assessed as suppression of tumor growth at 2 ug, iv; assay type: functional, cell-based
In short: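 C57BL/6 mice (n = 5/group) were inoculated i.v. with TC-1 lung cancer cells. They were then treated i.v. with 2 μg glycolipid per mouse, or 100 μl of 1% DMSO, twice weekly for 4 weeks. Kaplan–Meier survival and body weight were followed, with tumor-free mice as an additional control.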

[32] = Induction of IL12p40 secretion in human CD161+ CD3+ NKT cells at 10 ug/ml after 18 hrs relative to basal level; assay type: functional; in short: as §2
[33] = test system: Mus musculus; experiment: Induction of IL1-beta secretion in BALB/c mouse serum at 2 ug, iv after 18 hrs relative to control; assay type: functional; in short: as §1
[34] = Induction of IL3 secretion in human CD161+ CD3+ NKT cells at 10 ug/ml after 18 hrs relative to basal level; assay type: functional; in short: as §2
[35] = test system: Mus musculus; experiment: Induction of RANTES secretion in BALB/c mouse serum at 2 ug, iv after 2 hrs relative to control; assay type: functional; in short: as §1
[36] = Induction of IL8 secretion in human CD161+ CD3+ NKT cells at 10 ug/ml after 18 hrs relative to basal level; assay type: functional; in short: as §2
[37] = Induction of IL2 secretion in human CD161+ CD3+ NKT cells at 10 ug/ml after 18 hrs relative to basal level; assay type: functional; in short: as §2
[38] = test system: Mus musculus; experiment: Induction of IL3 secretion in BALB/c mouse serum at 2 ug, iv after 2 hrs relative to control; assay type: functional; in short: as §1
[39] = test system: Mus musculus; experiment: Induction of GM-CSF secretion in BALB/c mouse serum at 2 ug, iv after 2 hrs relative to control; assay type: functional; in short: as §1
[40] = test system: Mus musculus; experiment: Activation of dendritic cells in BALB/c mouse at 2 ug, iv after 72 hrs by flow cytometry; assay type: functional, organism-based; in short: as §3

With CCCCCCCCCCCCCC[C@@H](O)[C@@H](O)[C@H](CO[C@H]1O[C@H](CO)[C@H](O)[C@H](O)[C@H]1O)NC(=O)CCCCCCCCCCc1ccccc1 the Activity [1] was 23.6, the Activity [2] was 2.7 and the Activity [3] was “Active”. The Activity [4] was 5.1, the Activity [5] was 1.6 and the Activity [6] was “Active”. The Activity [7] was 49.6, the Activity [8] was 0.6 and the Activity [9] was 1.3. For the same compound, the Activity [10] was 3.4, the Activity [11] was 1.6 and the Activity [12] was 45.6. For the same compound, the Activity [13] was 6.9, the Activity [14] was “Active” and the Activity [15] was 5.4. For the same compound, the Activity [16] was “Active”, the Activity [17] was “Active” and the Activity [18] was 7.7. For the same compound, the Activity [19] was “Active”, the Activity [20] was 50.5 and the Activity [21] was 2.4. The Activity [22] was 166.1, the Activity [23] was 6.2 and the Activity [24] was 1.8. The Activity [25] was 7.4, the Activity [26] was 1.6 and the Activity [27] was 5.8. For the same compound, the Activity [28] was 1.9, the Activity [29] was 2.1 and the Activity [30] was 3. The Activity [31] was “Active”, the Activity [32] was 2.1 and the Activity [33] was 3.4. It also gave an Activity [34] of 2.5, an Activity [35] of 2.2 and an Activity [36] of 1.8. It also gave an Activity [37] of 3.9, an Activity [38] of 1.9 and an Activity [39] of 2.7. The Activity [40] was “Active”.

With CCCCCCCCCCCCCCCCCCCCCCCCCC(=O)N[C@@H](CO[C@H]1O[C@H](CO)[C@H](O)[C@H](O)[C@H]1O)[C@H](O)[C@H](O)CCCCc1ccccc1 the Activity [2] was 2.3, the Activity [5] was 2 and the Activity [6] was “Active”. The Activity [8] was 1.8, the Activity [10] was 3.5 and the Activity [14] was “Active”. The Activity [15] was 5.8, the Activity [17] was “Active” and the Activity [19] was “Active”. For the same compound, the Activity [23] was 3.9, the Activity [24] was 2 and the Activity [25] was 3.4. It also gave an Activity [26] of 1.8, an Activity [28] of 2.8 and an Activity [29] of 1.9. The Activity [30] was 2.1, the Activity [31] was “Active” and the Activity [32] was 1.8. The Activity [34] was 2.6, the Activity [36] was 2.3 and the Activity [37] was 1.9. For the same compound, the Activity [40] was “Active”.

CCCCCCCCCCCCCCCCCCCCCCCCCC(=O)N[C@@H](CO[C@H]1O[C@H](CO)[C@H](O)[C@H](OS(=O)(=O)[O-])[C@H]1O)[C@H](O)[C@H](O)CCCCCCCCCCCCCC.[Na+] showed an Activity [1] of 14.8, an Activity [2] of 2.3 and an Activity [4] of 2.5. For the same compound, the Activity [5] was 1.6, the Activity [6] was “Active” and the Activity [7] was 42.9. The Activity [8] was 1.4, the Activity [9] was 2.4 and the Activity [10] was 3.4. The Activity [11] was 1.4, the Activity [12] was 36.3 and the Activity [13] was 16.4. The Activity [14] was “Active”, the Activity [15] was 6.6 and the Activity [16] was “Active”. For the same compound, the Activity [18] was 2.4, the Activity [19] was “Active” and the Activity [20] was 22. The Activity [21] was 2.1, the Activity [22] was 160.8 and the Activity [23] was 3.3. For the same compound, the Activity [24] was 2.5, the Activity [25] was 8.4 and the Activity [26] was 1.6. It also gave an Activity [27] of 2.2, an Activity [28] of 2.7 and an Activity [29] of 2.7. The Activity [30] was 2.8, the Activity [32] was 2 and the Activity [33] was 3.2. It also gave an Activity [34] of 3.3, an Activity [35] of 1.6 and an Activity [36] of 2.2. It also gave an Activity [37] of 2.4, an Activity [38] of 1.8 and an Activity [39] of 7.3. The Activity [40] was “Active”.
